# Compound activity: PubChem BioAssay, several laboratories
# MEKK2 mut-MEK5: MEK5 binding signal on mutant MEKK2 PB1, primary screen, biochemical, multiplex bead flow cytometry, Alexa488-MEK5; percent response, % at 10 µM; 290,000 tested, 0.35% active; Alexa488-MEK5 binding to MEKK2 mutant; AID 1530, 2009; in the data active means percent response above about 24%, passing the limit was not always enough
# MEKK2wt PB1 HTS: modulators of MEK5 binding to wildtype MEKK2, primary screen, biochemical, multiplex bead flow cytometry, Alexa488-MEK5 | 290,000 tested, 1.1% active | Mitogen-activated protein kinase kinase kinase 2 (Homo sapiens), Q9Y2U5 | binding response (% of control), % at 10 µM | Alexa488-MEK5 binding to MEKK2 WT; actives lie on both sides; in the data active means binding response below about 67% or above about 130%
# T cruzi repl: inhibitors of intracellular T. cruzi growth, primary screen, luminescence, NIH3T3 host cells; T. cruzi beta-gal in NIH3T3, 90 h; inhibition, % (concentration not given with the values); 300,000 tested, 1.4% active;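 active means mean inhibition across valid replicates above about 55%, limit read from the data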;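 further: signal also drops with host cell toxicity which is not excluded here; 0% = plate median of DMSO wells and 100% = zero luminescence signal; higher percent means less beta-gal luminescence so fewer parasites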
#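 Read-out: Parasite load inhibition, % | Test system: Mouse NIH/3T3 fibroblasts infected with β-gal-expressing T. cruzi Tulahuen C4 | Amount: 5,000 cells/well | Medium: DMEM, 2% fetal bovine serum | Signal: GalScreen β-gal luminescence, detergent lysis, 60 min | Timing: 3 h attach, ≥90 h co-culture | Also added: Tulahuen C4 trypomastigotes, 5000/well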
# DNA FID counter: compounds displacing fluorescent DNA intercalator, primary screen, artefact control for HCV NS3 helicase inhibitor project, biochemical, FID fluorescence; 290,000 tested, 0.17% active; DNA fluorescent intercalator displacement; inhibition, % at 7.9 µM; in the data active means inhibition above about 37%;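 further: 0% = vehicle and 100% = reference compound; higher means more ethidium bromide displaced from hairpin DNA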
# MEKK3 PB1 HTS: modulators of MEKK3-MEK5 PB1 binding, primary screen, biochemical, wildtype MEKK3, multiplex bead flow cytometry, Alexa488-MEK5; bead-based flow cytometry, Alexa488-MEK5 binding to MEKK3; actives lie on both sides; 0 = blocked by unlabeled MEK5, 100 = vehicle; 290,000 tested, 1.4% active; Mitogen-activated protein kinase kinase kinase 3 (Homo sapiens), Q99759; binding response (% of control), % at 10 µM;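 active means binding response more than 3 SD above or below the average of its plate-row segment, actives on both sides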;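 further: Alexa488 bead fluorescence after subtracting the streptavidin-only scavenger bead signal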
# Target sequence (Q99759 whole entry, looked up): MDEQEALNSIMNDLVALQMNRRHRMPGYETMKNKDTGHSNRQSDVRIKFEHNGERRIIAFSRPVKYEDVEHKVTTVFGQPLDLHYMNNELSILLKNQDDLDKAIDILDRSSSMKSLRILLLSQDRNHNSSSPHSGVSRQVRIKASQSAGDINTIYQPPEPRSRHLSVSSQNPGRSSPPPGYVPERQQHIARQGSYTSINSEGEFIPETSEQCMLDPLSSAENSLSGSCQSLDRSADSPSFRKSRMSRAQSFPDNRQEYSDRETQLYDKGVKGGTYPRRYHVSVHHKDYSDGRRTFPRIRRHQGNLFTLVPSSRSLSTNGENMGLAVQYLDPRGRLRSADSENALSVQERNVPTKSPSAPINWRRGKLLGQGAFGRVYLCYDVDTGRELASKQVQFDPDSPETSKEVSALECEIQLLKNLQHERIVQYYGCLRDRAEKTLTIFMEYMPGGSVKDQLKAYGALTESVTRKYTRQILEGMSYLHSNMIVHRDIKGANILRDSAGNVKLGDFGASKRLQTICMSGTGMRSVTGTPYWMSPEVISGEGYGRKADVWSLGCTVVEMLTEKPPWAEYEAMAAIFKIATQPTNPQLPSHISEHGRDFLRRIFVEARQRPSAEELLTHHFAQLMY
# NS3 helicase inh: inhibitors of HCV NS3 helicase, primary screen, biochemical, Cy5 molecular beacon fluorescence; Hepatitis C virus NS3 helicase; NS3 helicase DNA unwinding; inhibition, % at 10.9 µM; 290,000 tested, 0.56% active; AID 1800, 2009;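 active means inhibition above the mean of all tested compounds plus 3 SD, set per campaign, cut at about 35% in these data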;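 further: 0% = DMSO wells and 100% = thioflavine S control wells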
#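 Material: hepatitis C virus NS3 helicase domain fragment enzyme; measured by: Cy5 fluorescence, 0 and 60 min reads; control set: DMSO and thioflavine S; incubation: 60 min unwinding reaction at 25 °C after ATP addition; read-out basis: % inhibition from 60/0 min fluorescence ratio, DMSO 0%, thioflavine S 100%; repeats: singlicate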
# MEKK2wt confirm: modulators of MEK5 binding to wildtype MEKK2, confirmation, biochemical, single concentration, multiplex bead flow cytometry; shares compounds with MEKK3 PB1 HTS; Alexa488-MEK5 binding to MEKK2 WT; actives lie on both sides; binding response (% of control), % at 10 µM; 5,900 tested, 2.4% active; AID 1892, 2009; in the data active means binding response below about 16% or above about 210%; inactive means in between
# MEKK2mut-MEK5: mutant MEKK2 PB1-MEK5 binding signal retest – biochemical, single concentration, multiplex bead flow cytometry, confirmation; shares compounds with MEKK3 PB1 HTS; Alexa488-MEK5 binding to MEKK2 mutant; percent response, % at 10 µM; 5,900 tested, 2% active; in the data active means percent response mostly above about 71%, no sharp cut-off; inactive means mostly below about 38%;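 further: higher means compound restores mutant binding toward wildtype level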
# MEKK3-MEK5 inh: MEKK3 wild-type PB1 binding to MEK5, inhibitors, confirmation, biochemical, bead multiplex flow cytometry, single concentration, wildtype; shares compounds with MEKK3 PB1 HTS; Alexa488-MEK5 binding to MEKK3; active compounds read low; binding response (% of control), % at 10 µM; 5,900 tested, 1.8% active; AID 1894, 2009;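 active means binding response below 72% of control, or above a set upper limit, though filed actives all read lower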;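 further: 100% = DMSO only wells and 0% = binding blocked by excess unlabeled MEK5; lower values mean stronger disruption of MEK5 binding to MEKK3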
# * hit, by the source's call; x = no result given; [ ] = another dose, or the depositor's remark. Only some compounds are listed: those with a hit (about 4.1% of all), similar ones and a draw of the others.
SMILES,MEKK2 mut-MEK5,MEKK2wt PB1 HTS,T cruzi repl,DNA FID counter,MEKK3 PB1 HTS,NS3 helicase inh,MEKK2wt confirm,MEKK2mut-MEK5,MEKK3-MEK5 inh
COc1cc2c3nnc(-c4ccc(F)cc4)c-3cn(Cc3ccccc3)c2cc1OC,46.0*,178.0*,6.0,3.1,111.0,-86.6,187.0,47.0,102.0
COC(=O)c1sccc1NC(=O)c1ccc(C)o1,-21.0,-1.0*[inhibitor],1.9,-2.4,0.0*[inhibitor],9.6,92.0,-2.0,99.0
Cc1ccc(C)c(NC(=S)NCC(c2ccccc2)N(C)C)c1 (stereo unspecified),-2.0,95.0,-15.2,12.7,99.0,-9.3,x,x,x
O=c1c2cc(NC(=S)NCCCN3CCC(Cc4ccccc4)CC3)ccc2nc2n1CCCCC2,14.0,149.0*,57.2*,19.6,107.0,-46.2,154.0,28.0,111.0
CCN1CCN(c2cc(N3CCc4ccccc4C3)c(F)cc2[N+](=O)[O-])CC1,39.0,151.0*,27.7,33.4,100.0,-87.3,153.0,22.0,110.0
Nc1ccccc1-n1c(=O)n(Cc2ccccc2F)c(=O)c2[nH]cnc21,2.0,107.0,-0.7,-4.8,101.0,5.7,x,x,x
Cc1ccc(-c2cc3nc(-c4ccc(Br)cc4)cc(N)n3n2)cc1,2.0,121.0,11.6,0.4,134.0*,9.6,100.0,1.0,102.0
COc1ccc(/C=C(/NC(=O)c2ccc(OC)c(OC)c2)C(=O)NCCCn2ccnc2)cc1,-3.0,101.0,-1.0,-2.1,100.0,-7.9,x,x,x
Cc1cc(C)c(C)c(OCCNCc2ccccc2)c1,5.0,119.0,24.1,21.5,103.0,-37.1,x,x,x
COc1ccc(C(c2nnnn2CC2CCCO2)N2CCC(C(N)=O)CC2)cc1 (stereo unspecified),-2.0,103.0,-9.7,-3.3,98.0,5.6,x,x,x
O=c1[nH]c(SCC2CCCCO2)nc2ccccc12 (stereo unspecified),-4.0,93.0,-4.7,-10.0,73.0*[inhibitor],5.1,103.0,10.0,105.0
CC(C)C[C@@H]1NC(=O)[C@H](Cc2ccc(O)cc2)NC(=O)[C@H](CCC(N)=O)NC(=O)c2cc([N+](=O)[O-])cc(I)c2NCC[C@@H](C(N)=O)NC1=O,-5.0,96.0,-14.8,-32.9,98.0,4.5,x,x,x
CCC(C(=O)OC(C)C(=O)Nc1ccc(Cl)cn1)c1ccccc1 (stereo unspecified),2.0,97.0,-1.5,-30.8,102.0,-14.7,x,x,x
CCN(CC)c1nc2ccccc2c(N)c1-c1ccccc1,26.0*,123.0,21.3,8.8,114.0,-13.9,106.0,0.0,99.0
Cc1ccc(CSCCNS(C)(=O)=O)cc1,-4.0,91.0,-8.2,1.0,58.0*[inhibitor],-2.4,100.0,2.0,101.0
O=C(COC(=O)CCC(NC(=O)OCc1ccccc1)C(=O)OCC(=O)Nc1ccccc1)Nc1ccccc1 (stereo unspecified),1.0,113.0,-9.9,-23.3,152.0*,-14.2,109.0,4.0,103.0
COc1cc(C(=O)OCC2CC(c3ccccc3)=NO2)cc(OC)c1OC (stereo unspecified),280.0*,93.0,1.9,-21.9,101.0,-13.0,100.0,0.0,104.0
C/C(=N\NC(=S)Nc1cccc(C)c1)c1ccco1,-18.0,9.0*[inhibitor],76.9*,-4.5,7.0*[inhibitor],-7.8,106.0,5.0,105.0
CCOC(=O)c1cccc(-n2c(C)nc3ccccc3c2=O)c1,3.0,105.0,3.4,-11.3,102.0,1.6,x,x,x
COc1ccc(CCn2c(C)cc(C(=O)CCl)c2C)cc1OC,-1.0,99.0,47.0,-12.1,110.0,25.3,x,x,x
CN(C)CCOc1cc(Cl)cc(Cl)c1,-10.0,103.0,14.8,-1.8,96.0,2.0,x,x,x
O=C(NC1CCCCC1)NC1CCN(CC(=O)N2CCOCC2)CC1,-15.0,2.0*[inhibitor],-0.4,-2.5,2.0*[inhibitor],-6.6,101.0,-1.0,103.0
CCOC(=O)/C=c1\s/c(=C\c2sccc2C)c(=O)n1CC(=O)NCc1ccc(C)cc1,-21.0,73.0,7.9,-4.5,77.0,5.6,x,x,x
O=C(CNC(=O)c1cccc(Br)c1)N/N=C/c1cc(Br)cc(Br)c1O,22.0,123.0,-13.9,-3.8,151.0*,13.1,108.0,4.0,105.0
CC1CCN(S(=O)(=O)c2ccc3c(c2)N(CC(=O)NCCN2C(C)CCCC2C)C(=O)CS3)CC1 (stereo unspecified),1.0,112.0,26.9,14.4,101.0,-10.6,x,x,x
SMILES,MEKK2 mut-MEK5,MEKK2wt PB1 HTS,T cruzi repl,DNA FID counter,MEKK3 PB1 HTS,NS3 helicase inh,MEKK2wt confirm,MEKK2mut-MEK5,MEKK3-MEK5 inh
N#CCC(=O)Nc1ccc(C(=O)OCC(=O)Nc2ccccc2-c2ccccc2)cc1,33.0,121.0,1.4,-7.9,141.0*,2.0,103.0,2.0,102.0
CN1CCN(S(=O)(=O)c2ccc(NC(=O)c3ccccc3Cl)cc2)CC1,2.0,105.0,-26.2,3.0,100.0,0.4,x,x,x
O=C1NC(c2ccc(Cl)cc2)=COc2ccccc21,6.0,126.0,9.8,-6.6,143.0*,-9.3,101.0,2.0,101.0
CN(CC(=O)Nc1cccc2c1CCCC2)S(=O)(=O)c1ccccc1,-4.0,88.0,-13.1,0.5,80.0*[inhibitor],-0.6,99.0,6.0,100.0
CCCCCc1ccc(CC(=O)N2CCOCC2)cc1,0.0,104.0,-0.5,-30.4,101.0,-0.8,x,x,x
Cc1cc(C(=O)Nc2ccc(Nc3ccccc3)cc2)ccc1[N+](=O)[O-],2.0,113.0,38.3,4.3,100.0,-2.5,x,x,x
COC(=O)c1sc(NC(=O)COc2cccc(C)c2)nc1C,2.0,114.0,-19.8,-9.3,141.0*,-4.7,66.0,-26.0,62.0*
CCC(=O)N(C1=C(NC)C(=O)c2ccccc2C1=O)C(C)C,-4.0,97.0,-13.5,-2.1,105.0,18.0,x,x,x
CCOc1ccc(C(=O)Nc2ccccc2CC)cc1[N+](=O)[O-],-2.0,87.0,7.2,-0.4,50.0*[inhibitor],-5.6,94.0,-26.0,89.0
